# SIAE primary: human SIAE inhibitors, primary screen, biochemical, fluorescence polarization, FP-Rh probe, 1536-well HTS. hit rate 0.69% among 370,000. SIAE FP-Rh probe binding. inhibition, % at 9.66 µM. Sialate O-acetylesterase (Homo sapiens), Q9HAT2;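 active = inhibition above a cutoff: mean of compounds within the control limits plus 3 SD of those, cut at about 17% in these data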;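 note: 0% = plate median of compound wells and 100% = probe without SIAE protein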
# mABHD4 FP: ABHD4 inhibitors, primary screen, biochemical, fluorescence polarization, mouse. (Lyso)-N-acylphosphatidylethanolamine lipase (Mus musculus), Q8VD66. purified mABHD4, FP-Rh probe fluorescence polarization. inhibition, % at 8.92 µM. hit rate 0.54% among 370,000. AID 720543, 2013;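 active = inhibition exceeding the mean over every tested compound plus 3 SD, cut at about 30% in these data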;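 note: 0% = plate median of compound wells and 100% = S159A mutant with DMSO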
#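 Test system: mABHD4 protein; Read-out basis: % inhibition; Incubation: 45 min + 60 min at 25 °C; Repeats: single replicate; Technique: fluorescence polarization with parallel and perpendicular emission, 525/598 nm; Compound: 8.92 µM, single dose; Benchmarks: full inhibition S159A mutant plus DMSO, zero as sample-well median.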
# HTRA1 inhibitor: HTRA1 serine protease inhibitors, primary screen, biochemical, fluorescence polarization, HTS; inhibition, % at 5.96 µM; Q92743; AID 504803, 2011; hit rate 0.5% among 340,000; recombinant HTRA1, FP-rhodamine activity-based probe; in the data active = inhibition above about 36%;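 note: 0% = enzyme with DMSO and 100% = wells lacking enzyme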
# Target sequence (Q92743 whole entry, looked up): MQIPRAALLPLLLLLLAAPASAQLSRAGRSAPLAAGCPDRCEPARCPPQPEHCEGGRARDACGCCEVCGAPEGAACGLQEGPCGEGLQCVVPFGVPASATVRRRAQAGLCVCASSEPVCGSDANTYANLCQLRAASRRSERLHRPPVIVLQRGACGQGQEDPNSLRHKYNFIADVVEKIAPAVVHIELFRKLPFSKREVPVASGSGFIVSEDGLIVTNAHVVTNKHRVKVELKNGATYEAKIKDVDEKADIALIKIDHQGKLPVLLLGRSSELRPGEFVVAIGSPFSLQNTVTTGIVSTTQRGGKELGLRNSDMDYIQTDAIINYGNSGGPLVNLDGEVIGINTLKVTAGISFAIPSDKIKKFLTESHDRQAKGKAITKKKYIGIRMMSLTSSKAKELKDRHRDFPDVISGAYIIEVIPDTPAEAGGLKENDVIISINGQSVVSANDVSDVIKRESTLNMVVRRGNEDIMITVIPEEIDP
# PRMT1 inh: PRMT1 methyltransferase inhibitors, primary screen, biochemical, fluorescence polarization. recombinant PRMT1, activity-based probe fluorescence polarization. AID 652257, 2013. hit rate 1.3% among 370,000. inhibition, % at 2.79 µM;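 active = inhibition above about 21% made by adding two undisclosed values, limit read from the data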
# TCR-CD3 inh: inhibitors of human TCR-CD3 interaction, primary screen, biochemical, fluorescence, TAMRA-labeled TCR probe | inhibition, % at 9.4 µM | hit rate 0.37% among 360,000 | AID 651800, 2012; in the data active = inhibition above about 19%;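 note: recombinant mutant TCR 2C K166C tagged with TAMRA read by polarization; 0% = receptor in buffer alone and 100% = receptor with positive control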
# Numbers without * were called inactive; · = no result shown; ! = not confirmed by another sample. Compounds with a hit are over-represented: about 2.5% of the library has one in this group of screens.
SMILES,SIAE primary,mABHD4 FP,HTRA1 inhibitor,PRMT1 inh,TCR-CD3 inh
Cc1ccc(C(=O)NC(=S)NNS(=O)(=O)c2ccc(C)cc2)cc1,1,22,0,23*,5
CS(=O)(=O)c1ccccc1C(=O)Nc1ccc(-c2nc3ccccc3[nH]2)cc1,1,-4,-5,-2,0
COC(=O)c1sc2nc(-c3ccco3)ccc2c1N,10,21,8,55*,6
CCc1ccc(S(=O)(=O)/N=C2\C=C(Nc3ccc(C(=O)O)cc3)C(=O)c3ccccc32)cc1,13,54*,33,3,-1
C=C(C)C(=O)N1CC2(CC(c3cccc(NC(=O)CC(c4ccccc4)c4ccccc4)c3)=NO2)C[C@H]1C(N)=O (stereo not given in full),-5,-8,-13,0,9
Cc1ccc(C2=Nc3ccccc3SC(c3cccc([N+](=O)[O-])c3)C2)cc1 (stereo not given),5,5,-16,76*,-3
O=c1[nH]c(Sc2ccc([N+](=O)[O-])cc2[N+](=O)[O-])nc2ccccc12,1,7,-6,23*,1
O=C(Cn1nc(-c2ccccc2)c2ccccc21)Oc1ccccc1,-4,-22,·,3,·
CCOC(=O)c1sc2nc(CC(=O)OC)nc(NCC(=O)OC)c2c1C,-5,0,0,3,1
CC1CCCC(C(=O)O)N1C(=O)CCS (stereo not given),-7,-14,7,25*,-7
O=C(O)c1ccccc1C(=O)c1ccc2c(c1)N(Cc1ccc(Cl)c(Cl)c1)C(=O)CO2,-4,5,-51,1,0
CCC(C)CN1C(=O)CSCC1(C)C(=O)NC(C)C (stereo not given),3,0,·,-3,2
N#Cc1c(N)n[nH]c1-c1cc2c([nH]1)CCCC2,6,11,6,0,5
Cc1ccccc1N1C(=O)C(Cl)=C(N2CCOCC2)C1=O,5,4,0,8,0
CC(C)[C@@H](NC(=O)OC(C)(C)C)c1cc(C(=O)c2c(-c3ccccc3)[nH]c3ccccc23)c(N)s1,-6,-6,·,23*,-1
O=C(CNc1n[nH]c(=O)[nH]c1=O)N/N=C/C=C/c1ccccc1,-7,2,-1,2,5
CN1C[C@H](C(=O)N[C@]2(C)O[C@@]3(O)[C@@H]4CCCN4C(=O)[C@H](Cc4ccccc4)N3C2=O)CC2c3cccc4[nH]cc(c34)C[C@H]21 (stereo not given in full),21*!,5,7,11,5
COC(=O)c1ccc2c(=O)n(Cc3ccco3)c(SCC(=O)Nc3ccc(C)c(Cl)c3)nc2c1,5,0,3,2,3
Cn1c(N)c(C(=O)CCc2ccccc2)c(=O)n(C)c1=O,0,2,·,-10,5
COc1ccc(C(=O)/C=C/C(=O)N(CC(=O)NC2CCCCC2)Cc2ccccc2)c(O)c1,4,0,-73,5,6
CCOC(=O)c1ccc(NC(=O)NC2CC3CCC(C2)N3Cc2nnnn2Cc2ccco2)cc1 (stereo not given),-9,-3,-15,23*,0
Nc1nc(SCc2ccccc2)ns1,7,-1,-2,23*,6
COc1ccc2cc3[n+](cc2c1O)CCc1cc2c(cc1-3)OCO2,20*,31*,·,11,25*
Cc1ccccc1-n1c(SCC(=O)N2CCOCC2)nc(O)c(Cc2ccccc2)c1=O,-4,-8,-2,24*,1
O=C1CSc2ccc(C(=O)Nc3cccc(S(=O)(=O)Nc4ccc(Br)cc4)c3)cc2N1,-193,-211,-160,21*,11
SMILES,SIAE primary,mABHD4 FP,HTRA1 inhibitor,PRMT1 inh,TCR-CD3 inh
O=C(CSc1nncc(=O)[nH]1)Nc1cccc([N+](=O)[O-])c1,0,5,-1,33*,4
CC(=O)c1ccc(NC(=O)CSc2nnc(NC(=O)C3CC3)s2)cc1,3,-8,-1,-2,3
Cc1ccc(C)c(N2CCN(C(=O)c3cc4sccc4n3C)CC2)c1,7,2,-20,22*,0
Cc1nc(N2CCOCC2)nc2c1CCC2,-5,9,0,1,-8
O=Cc1cc(N=Nc2cccc(C(=O)O)c2)ccc1O,-33,18,11,6,-6
O=C(NNC(=O)c1cccc(-n2cccc2)c1)c1ccccc1,2,-6,4,4,0
CCCN1C(=O)c2[nH]nc(-c3ccccc3)c2C1c1ccc(Br)cc1 (stereo not given),-3,-23,·,1,0
